Reference: ChEMBL document CHEMBL5705886, “GSK1070916, a potent Aurora B/C kinase inhibitor with broad antitumor activity in tissue culture cells and human tumor xenograft models” (Mol Cancer Ther, 2009)
The source made the active and inactive calls. The rule behind the calls is not given here.

How the values were obtained:
[1] = Toxicity in SCID nude mouse xenografted with human HL-60 cells assessed as drug tolerance at 100 mg/kg, ip administered once daily for 5 consecutive days with 2 days off scheduled for 2 cycles measured upto 60 days; conditions: in vivo, 1440 h
[2] = Antiproliferative activity against human Kasumi-2 cells assessed as inhibition of cell viability measured for 6 to 7 days by cell titer glo assay; format: functional, cell-based
Summary of the method: (§1)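 Cells seeded in recommended growth medium, incubated overnight at 37°C in 5% CO2, then exposed to serial dilutions of inhibitor for 6–7 d. A parallel plate was read with CellTiter-Glo at compound addition as a T=0 value. The luminescent viability readout had no-cell background subtracted and was expressed as % of DMSO control.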

[3] = test system: A2780; assay: Antiproliferative activity against human A2780 cells assessed as inhibition of cell viability measured for 6 to 7 days by cell titer glo assay; format: functional, cell-based
Summary of the method: (§2)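 Tumor lines plated in recommended growth media, overnight at 37°C, 5% CO2, then given serial dilutions; a T=0 plate read with CellTiter-Glo at dosing. After 6–7 d of exposure, viability read by CellTiter-Glo luminescence. No-cell wells subtracted, data expressed as % of DMSO control.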

[4] = test system: MOLT-3; assay: Antiproliferative activity against human MOLT-3 cells assessed as inhibition of cell viability measured for 6 to 7 days by cell titer glo assay; format: functional, cell-based
Summary of the method: as §1

[5] = Antiproliferative activity against human CML-T1 cells assessed as inhibition of cell viability measured for 6 to 7 days by cell titer glo assay; format: functional, cell-based
Summary of the method: as §2

[6] = test system: ARH-77; assay: Antiproliferative activity against human ARH-77 cells assessed as inhibition of cell viability measured for 6 to 7 days by cell titer glo assay; format: functional, cell-based
Summary of the method: as §2

[7] = test system: OCI-AML-3; assay: Antiproliferative activity against human OCI-AML-3 cells assessed as inhibition of cell viability measured for 6 to 7 days by cell titer glo assay; format: functional, cell-based
Summary of the method: (§3)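 Cells seeded in recommended growth medium, held overnight at 37°C in 5% CO2, then exposed to serial dilutions of inhibitor for 6–7 d. A time-zero plate was read with CellTiter-Glo at dosing. Luminescent viability read at the end. No-cell wells subtracted as background, data expressed as percent of DMSO control.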

[8] = Antiproliferative activity against human TO 175.T cells assessed as inhibition of cell viability measured for 6 to 7 days by cell titer glo assay; format: functional, cell-based
Summary of the method: as §3

[9] = test system: HCT-116; assay: In vivo inhibition of Aurora B in human HCT-116 cells xenografted in athymic nude mouse assessed as inhibition of HH3-S10 phosphorylation administered as single ip dose incubated for 0.5 to 72 hrs; format: functional, organism-based; conditions: dose 25-100 mg/kg, time 0.5-72 hrs
[10] = test system: NU-DUL-1; assay: Antiproliferative activity against human NU-DUL-1 cells assessed as inhibition of cell viability measured for 6 to 7 days by cell titer glo assay; format: functional, cell-based
Summary of the method: as §3

[11] = test system: COLO 205; assay: Antiproliferative activity against human COLO 205 cells assessed as inhibition of cell viability measured for 6 to 7 days by cell titer glo assay; format: functional, cell-based
Summary of the method: as §2

[12] = Antiproliferative activity against human MEC-1 cells assessed as inhibition of cell viability measured for 6 to 7 days by cell titer glo assay; format: functional, cell-based; conditions: MEC1
Summary of the method: as §1

[13] = Antiproliferative activity against human Tanoue cells assessed as inhibition of cell viability measured for 6 to 7 days by cell titer glo assay; format: functional, cell-based
Summary of the method: as §3

[14] = Toxicity in SCID nude mouse xenografted with human SW620 cells assessed as body weight loss at 25 to 100 mg/kg, ip administered once daily for 5 consecutive days with 2 days off scheduled for 3 cycles measured upto 60 days relative to control; format: organism-based, SW-620; conditions: in vivo, 1440 h, dose 25-100 mg/kg, time 60 day
[15] = test system: SU-DHL-5; assay: Antiproliferative activity against human SU-DHL-5 cells assessed as inhibition of cell viability measured for 6 to 7 days by cell titer glo assay; format: functional, cell-based
Summary of the method: as §3

[16] = test system: ML-2; assay: Antiproliferative activity against human ML-2 cells assessed as inhibition of cell viability measured for 6 to 7 days by cell titer glo assay; format: functional, cell-based
Summary of the method: as §1

[17] = test system: A549; assay: Induction of mitotic alteration in human A549 cells formation of multipolar spindles at 12 to 330 nmol/L incubated for 24 hrs by immunofluorescent microscopy based analysis; format: functional, cell-based; conditions: dose lower […], dose upper 330.0 nmol/L
[18] = test system: MCF7; assay: Antitumor activity in human MCF7 cells xenografted in SCID mouse assessed as reduction in tumor growth at 50 to 100 mg/kg, ip administered once daily for 5 consecutive days with 2 days off scheduled for 3 cycles measured upto 60 days; format: functional, organism-based; conditions: dose 50-100 mg/kg, time <= 60.0 day
[19] = Toxicity in SCID nude mouse xenografted with human SW620 cells assessed as drug tolerance at 25 to 100 mg/kg, ip administered once daily for 5 consecutive days with 2 days off scheduled for 3 cycles measured upto 60 days; format: organism-based, SW-620; conditions: in vivo, 1440 h, dose 25-100 mg/kg, time < 60 day
[20] = Toxicity in SCID nude mouse xenografted with human K562 cells assessed as body weight loss at 100 mg/kg, ip administered once daily for 5 consecutive days with 2 days off scheduled for 3 cycles measured upto 60 days; format: organism-based; conditions: in vivo, 1440 h, time < 60 day
[21] = test system: SU-DHL-6; assay: Antiproliferative activity against human SU-DHL-6 cells assessed as inhibition of cell viability measured for 6 to 7 days by cell titer glo assay; format: functional, cell-based
Summary of the method: as §3

[22] = test system: SU-DHL-16; assay: Antiproliferative activity against human SU-DHL-16 cells assessed as inhibition of cell viability measured for 6 to 7 days by cell titer glo assay; format: functional, cell-based
Summary of the method: as §3

[23] = Antiproliferative activity against human CEM/C1 cells assessed as inhibition of cell viability measured for 6 to 7 days by cell titer glo assay; format: functional, cell-based
Summary of the method: as §2

[24] = Antiproliferative activity against human SKO-007 cells assessed as inhibition of cell viability measured for 6 to 7 days by cell titer glo assay; format: functional, cell-based
Summary of the method: as §3

[25] = test system: RL; assay: Antiproliferative activity against human RL cells assessed as inhibition of cell viability measured for 6 to 7 days by cell titer glo assay; format: functional, cell-based
Summary of the method: as §3

[26] = test system: MC116; assay: Antiproliferative activity against human MC116 cells assessed as inhibition of cell viability measured for 6 to 7 days by cell titer glo assay; format: functional, cell-based
Summary of the method: as §1

[27] = test system: SEM cells; assay: Antiproliferative activity against human SEM cells assessed as inhibition of cell viability measured for 6 to 7 days by cell titer glo assay; format: functional, cell-based
Summary of the method: as §3

[28] = test system: HL-60; assay: Antitumor activity in human HL-60 cells xenografted in SCID mouse assessed as median survival time at 12.5 mg/kg, ip administered once daily for 5 consecutive days with 2 days off scheduled for 2 cycles measured upto 120 days; format: functional; conditions: time <= 120 day
[29] = test system: NCI-H358; assay: Antiproliferative activity against human NCI-H358 cells assessed as inhibition of cell viability measured for 6 to 7 days by cell titer glo assay; format: functional, cell-based
Summary of the method: as §1

[30] = test system: NC-37; assay: Antiproliferative activity against human NC-37 cells assessed as inhibition of cell viability measured for 6 to 7 days by cell titer glo assay; format: functional, cell-based
Summary of the method: as §1

[31] = target: Aurora kinase B (Homo sapiens) (UniProt Q96GD4)
[32] = test system: COLO 320DM; assay: Antiproliferative activity against human COLO 320DM cells assessed as inhibition of cell viability measured for 6 to 7 days by cell titer glo assay; format: functional, cell-based
Summary of the method: as §2

[33] = Antiproliferative activity against human PLB-985 cells assessed as inhibition of cell viability measured for 6 to 7 days by cell titer glo assay; format: functional, cell-based
Summary of the method: as §3

Sequence of Aurora kinase B (Homo sapiens) (Q96GD4 whole entry): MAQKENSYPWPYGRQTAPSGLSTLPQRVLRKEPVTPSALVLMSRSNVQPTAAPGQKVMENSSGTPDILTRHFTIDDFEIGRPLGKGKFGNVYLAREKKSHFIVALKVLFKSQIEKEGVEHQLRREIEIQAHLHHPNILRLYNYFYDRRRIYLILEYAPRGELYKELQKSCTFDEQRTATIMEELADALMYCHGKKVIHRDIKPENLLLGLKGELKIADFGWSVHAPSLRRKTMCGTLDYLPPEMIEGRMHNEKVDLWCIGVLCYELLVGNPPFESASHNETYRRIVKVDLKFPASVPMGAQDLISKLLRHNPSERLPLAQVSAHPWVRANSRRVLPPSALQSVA

CCn1cc(-c2ccnc3[nH]c(-c4cccc(CN(C)C)c4)cc23)c(-c2ccc(NC(=O)N(C)C)cc2)n1 [GSK-1070916]
Activity [1]: Toxic | EC50 [2]: 6 nM | EC50 [3]: 5 nM | EC50 [4]: 5 nM | EC50 [5]: 3 nM | EC50 [6]: 15 nM | EC50 [7]: 4 nM | EC50 [8]: 54 nM | Activity [9]: Dose-Dependent Effect | EC50 [10]: 4 nM | EC50 [11]: 7 nM | EC50 [12]: 10 nM | EC50 [13]: 1480 nM | Activity [14]: < 15% | EC50 [15]: 5 nM | EC50 [16]: 5 nM | Activity [17]: Active | Activity [18]: inactive | Activity [19]: Non-Toxic | Activity [20]: Toxic | EC50 [21]: 6 nM | EC50 [22]: 4 nM | EC50 [23]: 6 nM | EC50 [24]: 352 nM | EC50 [25]: 10 nM | EC50 [26]: 8 nM | EC50 [27]: 3 nM | MST [28]: 44 days | EC50 [29]: 4 nM | EC50 [30]: 7 nM | T1/2 [31]: > 8 h | EC50 [32]: 96 nM | EC50 [33]: 1 nM
